From ChEMBL document CHEMBL3352233, “N-[6-(4-butanoyl-5-methyl-1H-pyrazol-1-yl)pyridazin-3-yl]-5-chloro-1-[2-(4-methylpiperazin-1-yl)-2-oxoethyl]-1H-indole-3-carboxamide (SAR216471), a novel intravenous and oral, reversible, and directly acting P2Y12 antagonist” (J Med Chem, 2014)

How the values were obtained:
[1] = (§1) Metabolic stability in human liver microsomes assessed as compound metabolism after 20 mins incubation in presence of 1 mM NADPH; type: ADME; settings: liver microsomes, read-out: Drug metabolism
In short: (§2)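 Hepatic microsomal fractions are incubated with compound for 20 min with 1 mM NADPH. Result is reported as % metabolized, i.e. 100 minus % unchanged compound.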

[2] = (§3) Metabolic stability in rat liver microsomes assessed as compound metabolism after 20 mins incubation in presence of 1 mM NADPH; type: ADME; settings: liver microsomes, read-out: Drug metabolism; in short: as §2
Rattus norvegicus [3] = experiment: Ex vivo inhibition of platelet aggregation in Sprague-Dawley rat at 10 mg/kg, po after 2 hrs; type: functional; settings: for inhibition in vivo at 10 mg/kg: Rattus norvegicus, Sprague-Dawley, po, 2 h
In short: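 Male Sprague−Dawley rats (250−300 g), 6 per batch, are dosed by stomach tube at 10 mL/kg of a 1 mg/mL solution in 5% glucose water containing 5% Cremophor and 3% glycofurol. At 2 h, aortic blood is drawn into 3.8% citrate (1:9) under pentobarbital. PRP is prepared at 300g for 5 min. ADP aggregation is read as the 6-min absorbance AUC and expressed as % inhibition.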

P2Y purinoceptor 12 = P2Y purinoceptor 12 (Homo sapiens, UniProt Q9H244); experiment: Displacement of [33P]2MeS-ADP from P2Y12 receptor (unknown origin) transfected in CHO cells after 30 mins by scintillation counting analysis; type: cell-based
Chain of P2Y purinoceptor 12 (Q9H244 whole entry): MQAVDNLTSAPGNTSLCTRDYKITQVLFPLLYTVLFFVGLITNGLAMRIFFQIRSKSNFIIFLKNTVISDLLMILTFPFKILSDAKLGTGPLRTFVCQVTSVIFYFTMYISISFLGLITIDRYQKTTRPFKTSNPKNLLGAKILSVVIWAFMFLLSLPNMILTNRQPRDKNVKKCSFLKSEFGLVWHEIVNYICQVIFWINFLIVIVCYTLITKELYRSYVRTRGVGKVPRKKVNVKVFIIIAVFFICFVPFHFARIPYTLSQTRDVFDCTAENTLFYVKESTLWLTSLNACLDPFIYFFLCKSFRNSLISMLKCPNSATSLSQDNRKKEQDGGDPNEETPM
In short: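 P2Y12-expressing CHO cells (35 × 10³/sample) in PBS with 1 mM EDTA and 0.2% BSA are exposed to compound for 30 min. [³³P]2-MeS-ADP (0.16 nM) is then added for 15 min at 20 °C, in triplicate. Filtration separates free from bound ligand, followed by scintillation counting. Nonspecific binding uses 1 mM unlabeled ADP. IC50 comes from a four-parameter logistic fit with asymptotes fixed at 0 and 100. n = 2.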

[4] = Permeability across human Caco2 cells; type: ADME, cell-based; settings: for Papp: Caco-2, read-out: permeability
In short: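 Permeation is measured across a Caco2 cell monolayer and reported in 10⁻⁷ cm·s⁻¹.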

Rattus norvegicus [5] = experiment: Ex vivo inhibition of platelet aggregation in Sprague-Dawley rat at 10 mg/kg, po after 6 hrs; type: functional; settings: Rattus norvegicus, Sprague-Dawley, po, 6 h
In short: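 Time-course study in Sprague−Dawley rats after a 10 mg/kg oral dose in glucose/Cremophor/glycofurol vehicle. Aortic citrated blood is sampled at intervals over the hours after dosing. PRP is prepared at 300g for 5 min. ADP-induced aggregation is measured as the 6-min absorbance AUC and reported as % inhibition.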

Salmonella typhimurium [6] = experiment: Mutagenicity in Salmonella typhimurium by Ames II test in presence of liver S9 fraction; type: toxicity, organism-based; settings: salmonella enterica subsp. enterica serovar typhimurium
Salmonella typhimurium [7] = experiment: Mutagenicity in Salmonella typhimurium by Ames II test in absence of liver S9 fraction; type: toxicity, organism-based; settings: salmonella enterica subsp. enterica serovar typhimurium
[8] = Metabolic stability in mouse liver microsomes assessed as compound metabolism after 20 mins incubation in presence of 1 mM NADPH; type: ADME; settings: read-out: Drug metabolism
In short: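 Compound incubated with mouse hepatic microsomal fractions for 20 min with 1 mM NADPH. Read-out is % metabolism, meaning 100 minus % unchanged compound.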

Hepatocyte [9] = experiment: Intrinsic metabolic clearance in human hepatocytes measured per 10^6 cells after 24 hrs; type: ADME, cell-based
In short: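 Human hepatocytes incubated with compound for 24 h to measure in vitro metabolism. Clearance reported in mL·h⁻¹·(10⁶ hepatocytes)⁻¹.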

Hepatocyte [10] = experiment: Intrinsic metabolic clearance in human hepatocytes measured assessed as CYP3A4 contribution per 10^6 cells after 24 hrs; type: ADME, cell-based
Rattus norvegicus [11] = experiment: Ex vivo inhibition of platelet aggregation in po dosed Sprague-Dawley rat after 2 hrs; type: functional
In short: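 Oral gavage in male Sprague−Dawley rats (250−300 g, 6 per batch), vehicle 5% glucose water with 5% Cremophor and 3% glycofurol. Blood is collected 2 h after dosing from the abdominal aorta into 3.8% citrate under pentobarbital. PRP is prepared at 300g for 5 min. ADP-induced aggregation is quantified as the 6-min absorbance AUC, given as % inhibition.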

Liver microsome [12] = experiment: as §1; type: ADME; settings: microsomes, 20 min; in short: as §2
Liver microsome [13] = experiment: as §3; type: ADME; settings: microsomes, 20 min; in short: as §2

SMILES | metabolised at 20 min [1] [%] | metabolised at 20 min [2] [%] | inhibition in vivo at 10 mg/kg (Rattus norvegicus [3]) [%] | IC50 (P2Y purinoceptor 12) [nM] | Papp [4] [×10⁻⁶ cm/s] | Activity (Salmonella typhimurium [6]) | Activity (Salmonella typhimurium [7]) | other results
CCCC(=O)c1cnn(-c2ccc(NC(=O)c3cn(CC(=O)N4CCN(C)CC4)c4cc(C)c(Br)cc34)cc2)c1C | 34 | 20 | 21 | 48 | 2.8 |  |  | 
CCCC(=O)c1cnn(-c2ccc(NC(=O)c3cn(CC(=O)N4CCN(Cc5cc(C)on5)CC4)c4ccc(Cl)cc34)cc2)c1C | 87 | 31 | 72 | 11 | 0.6 |  |  | inhibition in vivo at 10 mg/kg (Rattus norvegicus [5]): 60%
CCCC(=O)c1cnn(-c2ccc3c(c2)OCCN3)c1C |  |  |  |  |  | Non-toxic | Non-toxic | 
CCCC(=O)c1cnn(-c2ccc(N)c(C(=O)O)c2)c1C |  |  |  |  |  | Non-toxic | Non-toxic | 
CCCC(=O)c1cnn(-c2ccc(O)cc2)c1C |  |  |  |  |  | Non-toxic | Non-toxic | 
CCCC(=O)c1cnn(-c2ccc(N)nc2)c1C |  |  |  |  |  | Non-toxic | Non-toxic | 
CCCC(=O)c1cnn(-c2ccc(NC(=O)c3cn(CC(=O)N4CCN(C)CC4)c4cc(C)c(Cl)cc34)cc2)c1C | 36 | 23 | 31 | 34 | 3.6 |  |  | 
CCCC(=O)c1cnn(-c2ccc(N)c(C#N)c2)c1C |  |  |  |  |  | Non-toxic | Non-toxic | 
CCCC(=O)c1cnn(-c2ccc(NC(=O)c3cn(CC(=O)N4CCN(CCOC)CC4)c4ccc(Cl)cc34)cc2)c1C | 47 | 11 | 68 | 15 | 4.3 |  |  | inhibition in vivo at 10 mg/kg (Rattus norvegicus [5]): 65%
CCCC(=O)c1cnn(C2CCN(NC(=O)c3cn(CC(=O)N4CCN(C)CC4)c4ccc(Cl)cc34)CC2)c1C | 59 | 13 |  | 7 | 0.1 |  |  | metabolised at 20 min [8]: 3%; CLH (Hepatocyte [9]): 0.05 mL/h; Activity (Hepatocyte [10]): 35%; ED50 (Rattus norvegicus [11]): 0.95 mg/kg; inhibition (Rattus norvegicus [11]): Dose-dependent effect
CCCC(=O)c1cnn(-c2ccc(N)c(C(=O)N(C)C)c2)c1C |  |  |  |  |  | Toxic | Non-toxic | 
CCCC(=O)c1cnn(-c2ccc(NC(=O)c3cn(CC(=O)N4CCN(CCO)CC4)c4ccc(Cl)cc34)cc2)c1C | 14 | 6 | 22 | 11 |  |  |  | 
CCCC(=O)c1cnn(-c2ccc(N)nn2)c1C |  |  |  |  |  | Non-toxic | Non-toxic | 
CCCC(=O)c1cnn(-c2ccc(NC(=O)c3cn(CC(=O)N4CCN(C)C(C)C4)c4ccc(C)cc34)cc2)c1C (configuration not stated) | 65 | 45 |  | 27 | 5.5 |  |  | 
CCCC(=O)c1cnn(-c2ccc(NC(=O)c3cn(CC(=O)N4CCN(CC(F)F)CC4)c4ccc(C)cc34)cc2)c1C | 64 | 27 |  | 19 | 9.3 |  |  | 
CCCC(=O)c1cnn(-c2ccc(NC(=O)c3cn(CC(=O)N4CCN(CCO)CC4)c4ccc(C)cc34)cc2)c1C | 16 | 17 |  | 41 | 0.2 |  |  | 
CCCC(=O)c1cnn(-c2ccc(NC(=O)c3cn(CC(=O)N4CCN(C)CC4)c4cc(C)c(C)cc34)cc2)c1C.Cl | 50 | 52 | 37 | 39 | 5.9 |  |  | 
CCCC(=O)c1cnn(-c2ccc(NC(=O)c3cn(CC(=O)N4CCN5CCN(C)C(=O)C5C4)c4ccc(Cl)cc34)cc2)c1C (single isomer, unassigned; 103) |  |  |  | 7 |  |  |  | Drug metabolism (Liver microsome [12]): 52%; Drug metabolism (Liver microsome [13]): 23%; inhibition (INH) (Rattus norvegicus [3]; 10 mg/kg): 46%; permeability ([4]; Caco-2): 32 ×10⁻⁷ cm/s
CCCC(=O)c1cnn([C@H]2CC[C@H](N)CC2)c1C |  |  |  |  |  |  | Non-toxic | 
